Experimental data: ChEMBL document CHEMBL1129253, “Synthesis and pharmacological activity of triazole derivatives inhibiting eosinophilia” (1996)

The molecules below were run on Rattus norvegicus (assay: Inhibitory activity against eosinophilia when administered intraperitoneally in rats). Settings: ip, read-out: ID50 (the source's name).
`C/N=C(\S)n1nc(-c2ccc(Cl)cc2)nc1N` gave an ED50 of 0.07 mg/kg.

These molecules were tested on Rattus norvegicus (assay: Tested for sephadex-induced lung Eosinophilia inhibition at 30 mg/kg in rat). Settings: not given.
Assay type: functional
Summary of the method: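 Male Wistar rats (5/group) received 1 mL Sephadex G-200 (0.5 mg/mL in saline, boiled 5 h) by tail vein on days 0, 3 and 5. Drug or vehicle was given ip 10 min before each injection. On day 7, lungs were lavaged three times with heparinized PBS at 37 °C. Eosinophils and total cells were counted in Hinkelman reagent. % inhibition compares group-mean eosinophil/total ratios with vehicle.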
With `C/N=C(\S)n1nc(N)nc1N` the inhibition in vivo at 30 mg/kg was 53%.
Work on `CS(=O)(=O)n1ncnc1N` yielded an inhibition in vivo at 30 mg/kg of -40%.
`C/N=C(\S)c1cccnc1N` gave an inhibition in vivo at 30 mg/kg of 27%.
Molecule `CNC(=O)n1ncnc1N` has an inhibition in vivo at 30 mg/kg of 40%.
With `CN(C)C(=S)n1ncnc1N` the inhibition in vivo at 30 mg/kg was 34%.
Molecule `CCOCCC/N=C(\S)n1ncnc1N` has an inhibition in vivo at 30 mg/kg of 1%.
Molecule `C/N=C(\S)c1sccc1N` has an inhibition in vivo at 30 mg/kg of 4%.
For `C/N=C(\S)n1cnc(N)n1`, the inhibition in vivo at 30 mg/kg was 25%.
`C/N=C(\S)c1[nH]cnc1N` was tested, and the inhibition in vivo at 30 mg/kg was 5%.
Molecule `Nc1ncnn1/C(S)=N/CCCCCO` has an inhibition in vivo at 30 mg/kg of -17%.
`C/N=C(\S)n1nc(-c2ccccc2)nc1N` gave an inhibition in vivo at 30 mg/kg of 54%.
For `CCOC(=O)C(=O)Nc1ccc(-c2nc(N)n(/C(S)=N/C)n2)cc1`, the inhibition in vivo at 30 mg/kg was 49%.
With `C/N=C(\S)n1nc(C)nc1N` the inhibition in vivo at 30 mg/kg was 13%.
Work on `C/N=C(\S)Nc1ccc(-c2nc(N)n(/C(S)=N/C)n2)cc1` yielded an inhibition in vivo at 30 mg/kg of 31%.
`CCCCCC/N=C(\S)n1ncnc1N` showed an inhibition in vivo at 30 mg/kg of -1%.
`C/N=C(\S)c1ncccc1N` showed an inhibition in vivo at 30 mg/kg of 9%.
With `C/N=C(\S)c1ccccc1N` the inhibition in vivo at 30 mg/kg was 47%.
`C/N=C(\S)n1ncnc1N` showed an inhibition in vivo at 30 mg/kg of 93%.
With `C/N=C(\S)n1nccc1N` the inhibition in vivo at 30 mg/kg was 27%.
`S=C(NC1CCCCC1)n1cncn1` was tested, and the inhibition in vivo at 30 mg/kg was 0%.
`CNC(=S)n1nc(-c2ccc(OC)cc2)nc1N` gave an inhibition in vivo at 30 mg/kg of 70%.
Molecule `CSC(=S)n1ncnc1N` has an inhibition in vivo at 30 mg/kg of 36%.
`CCCC/N=C(\S)n1ncnc1N` was tested, and the inhibition in vivo at 30 mg/kg was 21%.
In the case of `C/N=C(\S)n1nnnc1N`, the inhibition in vivo at 30 mg/kg is reported as 53%.
`C/N=C(\S)n1nc(-c2ccc(C#N)cc2)nc1N` was tested, and the inhibition in vivo at 30 mg/kg was 87%.
In the case of `C/N=C(\S)c1nccnc1N`, the inhibition in vivo at 30 mg/kg is reported as 27%.
Molecule `C/N=C(\S)n1nc(-c2ccc(C)cc2)nc1N` has an inhibition in vivo at 30 mg/kg of 65%.
In the case of `Nc1ncnn1/C(S)=N/C1CCCCC1`, the inhibition in vivo at 30 mg/kg is reported as 31%.
For `Nc1ncnn1/C(S)=N/Cc1ccccc1`, the inhibition in vivo at 30 mg/kg was 40%.
`C/N=C(\S)n1nc(-c2ccc(Cl)cc2)nc1N` gave an inhibition in vivo at 30 mg/kg of 88%.
`Nc1ncnn1/C(S)=N/c1ccccc1` showed an inhibition in vivo at 30 mg/kg of -7%.
`CCC/N=C(\S)n1ncnc1N` was tested, and the inhibition in vivo at 30 mg/kg was 93%.
For `CNC(=S)n1nc(SC)nc1N`, the inhibition in vivo at 30 mg/kg was 54%.
Molecule `C/N=C(\S)c1c[nH]nc1N` has an inhibition in vivo at 30 mg/kg of -22%.
For `CNC(=S)n1ncnc1NC`, the inhibition in vivo at 30 mg/kg was -1%.

These molecules were tested on Rattus norvegicus (assay: Inhibitory activity against eosinophilia when administered orally in rats). Settings: po, read-out: ID50 (the source's name).
In the case of `C/N=C(\S)n1nc(-c2ccc(Cl)cc2)nc1N`, the ED50 is reported as 0.3 mg/kg.
